Legend:
[1] = Ratio of tissue distribution between rat heart and blood after 180 min; format: ADME, organism-based
In short: (§1)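 Male Wistar rats (200-350 g) under ether anesthesia; radiotracer (3-5 μCi in 0.1 mL 50% aqueous ethanol) given iv. At 5, 30, 60 and 180 min, blood was drawn by cardiac puncture and animals were killed by cardiectomy. Organs were weighed and γ-counted against a 1:100 dilution of the injected dose. Results are given as % injected dose/g tissue; ratios are taken between tissue levels.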

Rattus norvegicus [2] = species: Rattus norvegicus; assay: Effect of vesamicol on the accumulation in rat kidney in group 1 (n=3); format: ADME, organism-based; conditions: in vivo
Rattus norvegicus [3] = species: Rattus norvegicus; assay: Tissue distribution in rat kidney after 60 minutes (n=3); format: ADME, organism-based; conditions: in vivo, 1 h; in short: as §1
Rattus norvegicus [4] = species: Rattus norvegicus; assay: Ratio of tissue distribution between rat heart and blood after 5 min; format: ADME, organism-based; conditions: other tissue, 5 min; in short: as §1
Rattus norvegicus [5] = species: Rattus norvegicus; assay: Effect of vesamicol on the accumulation in rat gonads in group 1 (n=3); format: ADME, organism-based; conditions: in vivo
Rattus norvegicus [6] = species: Rattus norvegicus; assay: Tissue distribution in rat spleen after 5 minutes (n=3); format: ADME, organism-based; conditions: in vivo
In short: (§2)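 Male Wistar rats (200-350 g) under ether, iv [125I]tracer (3-5 μCi in 0.1 mL 50% aqueous EtOH). At 5, 30, 60 or 180 min, blood taken by cardiac puncture and the rat killed by cardiectomy. Organs weighed and γ-counted against 1:100 dilutions of the injected dose; results in % injected dose/g, with range.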

Rattus norvegicus [7] = species: Rattus norvegicus; assay: Effect of vesamicol on the accumulation in rat lung in group 2 (n=3); format: ADME, organism-based; conditions: in vivo
Rattus norvegicus [8] = species: Rattus norvegicus; assay: Tissue distribution in rat liver after 180 minutes (n=3); format: ADME, organism-based; conditions: in vivo, 3 h; in short: as §2
Rattus norvegicus [9] = species: Rattus norvegicus; assay: Ratio of tissue distribution between rat brain and blood after 30 min; format: ADME, organism-based; conditions: 0.5 h
In short: (§3)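 Male Wistar rats (200-350 g) under ether anesthesia, iv radiotracer (3-5 μCi in 0.1 mL 50% aqueous ethanol). At 5, 30, 60, 180 min blood taken by cardiac puncture, animal killed by cardiectomy; organs weighed, γ-counted against 1:100 injected-dose dilution; % injected dose/g tissue; brain/blood ratio.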

Rattus norvegicus [10] = species: Rattus norvegicus; assay: Tissue distribution in rat brain after 5 minutes (n=3); format: ADME, organism-based; conditions: in vivo; in short: as §1
Rattus norvegicus [11] = species: Rattus norvegicus; assay: Effect of vesamicol on the accumulation in rat liver in group 1 ([…]); format: ADME, organism-based; conditions: in vivo
In short: (§4)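 Male Wistar rats (n = 4/group) given iv vehicle (100 μL 50% aqueous EtOH) or dl-vesamicol (1.01 μmol/kg); 15 min later iv radiotracer (2.0 μCi in 100 μL 50% aqueous EtOH); killed 30 min post-tracer. Blood by cardiac puncture, organs weighed and γ-counted vs 1:100 injected-dose dilution; % dose/g tissue (range); tissue/blood ratios.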

Rattus norvegicus [12] = species: Rattus norvegicus; assay: Tissue distribution in rat liver after 30 minutes (n=3); format: ADME, organism-based; conditions: in vivo, 0.5 h; in short: as §1
Rattus norvegicus [13] = species: Rattus norvegicus; assay: Tissue distribution in rat muscle after 5 minutes (n=3); format: ADME, organism-based; conditions: in vivo; in short: as §1
Rattus norvegicus [14] = species: Rattus norvegicus; assay: Tissue distribution in rat lung after 60 minutes (n=3); format: ADME, organism-based; conditions: in vivo, 1 h; in short: as §1
Rattus norvegicus [15] = species: Rattus norvegicus; assay: Tissue distribution in rat gonads after 30 minutes (n=3); format: ADME, organism-based, Gonad; conditions: in vivo, 0.5 h; in short: as §1
Rattus norvegicus [16] = species: Rattus norvegicus; assay: Effect of vesamicol on the accumulation in rat thyroid in group 2 (n=3); format: ADME, organism-based, Thyroid gland; conditions: in vivo; in short: as §4
Rattus norvegicus [17] = species: Rattus norvegicus; assay: Ratio of tissue distribution between rat brain and blood after 180 min; format: ADME, organism-based; conditions: 3 h; in short: as §3
Rattus norvegicus [18] = species: Rattus norvegicus; assay: Tissue distribution in rat blood after 30 minutes (n=3); format: ADME, organism-based; conditions: in vivo, 0.5 h; in short: as §1
Rattus norvegicus [19] = species: Rattus norvegicus; assay: Tissue distribution in rat thyroid after 30 minutes (n=3); format: ADME, organism-based, Thyroid gland; conditions: in vivo, 0.5 h; in short: as §1
[20] = Ratio of effect of vesamicol on the accumulation between rat heart and blood in group 1; format: ADME, organism-based; in short: as §4
Rattus norvegicus [21] = species: Rattus norvegicus; assay: Tissue distribution in rat liver after 5 minutes (n=3); format: ADME, organism-based; conditions: in vivo; in short: as §2
Rattus norvegicus [22] = species: Rattus norvegicus; assay: Ratio of tissue distribution between rat heart and blood after 60 min; format: ADME, organism-based; conditions: other tissue, 1 h; in short: as §1
Rattus norvegicus [23] = species: Rattus norvegicus; assay: Tissue distribution in rat spleen after 30 minutes (n=3); format: ADME, organism-based; conditions: in vivo, 0.5 h; in short: as §1
Rattus norvegicus [24] = species: Rattus norvegicus; assay: Effect of vesamicol on the accumulation in rat liver in group 2 (n=3); format: ADME, organism-based; conditions: in vivo
Rattus norvegicus [25] = species: Rattus norvegicus; assay: Tissue distribution in rat liver after 60 minutes (n=3); format: ADME, organism-based; conditions: in vivo, 1 h; in short: as §1
Rattus norvegicus [26] = species: Rattus norvegicus; assay: Tissue distribution in rat lung after 180 minutes (n=3); format: ADME, organism-based; conditions: in vivo, 3 h; in short: as §2
Rattus norvegicus [27] = species: Rattus norvegicus; assay: Ratio of tissue distribution between rat brain and blood after 60 min; format: ADME, organism-based; conditions: 1 h; in short: as §1
Rattus norvegicus [28] = species: Rattus norvegicus; assay: Tissue distribution in rat brain after 180 minutes (n=3); format: ADME, organism-based; conditions: in vivo, 3 h; in short: as §2
Rattus norvegicus [29] = species: Rattus norvegicus; assay: Tissue distribution in rat muscle after 180 minutes (n=3); format: ADME, organism-based; conditions: in vivo, 3 h; in short: as §1
Rattus norvegicus [30] = species: Rattus norvegicus; assay: Tissue distribution in rat muscle after 30 minutes (n=3); format: ADME, organism-based; conditions: in vivo, 0.5 h; in short: as §2
Rattus norvegicus [31] = species: Rattus norvegicus; assay: Effect of vesamicol on the accumulation in rat muscle in group 2 (n=3); format: ADME, organism-based, Muscle tissue; conditions: in vivo; in short: as §4
Rattus norvegicus [32] = species: Rattus norvegicus; assay: Tissue distribution in rat thyroid after 180 minutes (n=3); format: ADME, organism-based, Thyroid gland; conditions: in vivo, 3 h; in short: as §1
Rattus norvegicus [33] = species: Rattus norvegicus; assay: Effect of vesamicol on the accumulation in rat spleen in group 1 (n=3); format: ADME, organism-based; conditions: in vivo; in short: as §4
Rattus norvegicus [34] = species: Rattus norvegicus; assay: Tissue distribution in rat lung after 30 minutes (n=3); format: ADME, organism-based; conditions: in vivo, 0.5 h; in short: as §1
Rattus norvegicus [35] = species: Rattus norvegicus; assay: Tissue distribution in rat kidney after 30 minutes (n=3); format: ADME, organism-based; conditions: in vivo, 0.5 h; in short: as §1
Rattus norvegicus [36] = species: Rattus norvegicus; assay: Effect of vesamicol on the accumulation in rat kidney in group 2 (n=3); format: ADME, organism-based; conditions: in vivo

Which results are given for `O[C@@H]1CCN(Cc2cccc([125I])c2)C[C@H]1N1CCC(c2ccccc2)CC1` (stereo in doubt; (-))?
Kp at 3 h [1]: 5.32; Dose/g (Rattus norvegicus [2]): 2.45%; Dose/g (Rattus norvegicus [3]): 3.13%; Ratio (Rattus norvegicus [4]): 6.07; Dose/g (Rattus norvegicus [5]): 0.15%; Dose/g (Rattus norvegicus [6]): 1.04%; Dose/g (Rattus norvegicus [7]): 1.59%; Dose/g (Rattus norvegicus [8]): 2.23%; Ratio (Rattus norvegicus [9]): 9.06; Dose/g (Rattus norvegicus [10]): 0.92%; Dose/g (Rattus norvegicus [11]): 1.91%; Dose/g (Rattus norvegicus [12]): 2.35%; Dose/g (Rattus norvegicus [13]): 0.46%; Dose/g (Rattus norvegicus [14]): 2.41%; Dose/g (Rattus norvegicus [15]): 0.23%; Dose/g (Rattus norvegicus [16]): 4.56%; Ratio (Rattus norvegicus [17]): 9.87; Dose/g (Rattus norvegicus [18]): 0.11%; Dose/g (Rattus norvegicus [19]): 3.15%; Kp [20]: 2.75; Dose/g (Rattus norvegicus [21]): 2.07%; Ratio (Rattus norvegicus [22]): 5.97; Dose/g (Rattus norvegicus [23]): 1.24%; Dose/g (Rattus norvegicus [24]): 1.89%; Dose/g (Rattus norvegicus [25]): 2.63%; Dose/g (Rattus norvegicus [26]): 2.01%; Ratio (Rattus norvegicus [27]): 8.51; Dose/g (Rattus norvegicus [28]): 0.92%; Dose/g (Rattus norvegicus [29]): 0.27%; Dose/g (Rattus norvegicus [30]): 0.3%; Dose/g (Rattus norvegicus [31]): 0.16%; Dose/g (Rattus norvegicus [32]): 11.55%; Dose/g (Rattus norvegicus [33]): 1.05%; Dose/g (Rattus norvegicus [34]): 3.21%; Dose/g (Rattus norvegicus [35]): 3.53%; Dose/g (Rattus norvegicus [36]): 1.13%
